The values below come from ChEMBL document CHEMBL1154201, “2-Aminobenzimidazoles as potent Aurora kinase inhibitors” (Bioorg Med Chem Lett, 2009).

Values after ≈ are worked out from the molar mass of the structure shown. Active and inactive are the calls of the source. No cut-off for these calls is given here.

One may read the EC50 as the concentration at which the effect is half-maximal. One may read the solubility as how much of the substance goes into solution per volume. A word on the IC50: it is the concentration that inhibits the measured activity by half. Low values mean greater potency, high ones weaker potency. For orientation: half-life means how long it takes for the measured level to halve. In general, clearance refers to the volume of plasma or blood freed of the substance per unit of time. Higher therefore signals efficient removal.

Data set [1] deals with HCT-116. Put plainly: Cell cycle arrest in human HCT116 cells assessed as accumulation of 4N DNA by FACS analysis. Format: functional, cell-based. Put shortly: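 HCT116 cells exposed to 16, 63, 250 and 1000 nM of compound, then cell-cycle profile read by FACS. EC50 is reported as the concentration range at which ≥50% of cells have 4 N or higher DNA content.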
Data set [2] can be described thus: Aqueous solubility at pH 4. Format: physicochemical. Put shortly: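 Kinetic solubility at pH 4.0, reported as a range from low to high solubility; values of 1000 µM or higher are reported as >1000 µM.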
For a further data set, the target named is Aurora kinase B (Homo sapiens, UniProt Q96GD4). Put plainly: Inhibition of Aurora B after 60 mins.
Aurora kinase B, sequence (Q96GD4 whole entry): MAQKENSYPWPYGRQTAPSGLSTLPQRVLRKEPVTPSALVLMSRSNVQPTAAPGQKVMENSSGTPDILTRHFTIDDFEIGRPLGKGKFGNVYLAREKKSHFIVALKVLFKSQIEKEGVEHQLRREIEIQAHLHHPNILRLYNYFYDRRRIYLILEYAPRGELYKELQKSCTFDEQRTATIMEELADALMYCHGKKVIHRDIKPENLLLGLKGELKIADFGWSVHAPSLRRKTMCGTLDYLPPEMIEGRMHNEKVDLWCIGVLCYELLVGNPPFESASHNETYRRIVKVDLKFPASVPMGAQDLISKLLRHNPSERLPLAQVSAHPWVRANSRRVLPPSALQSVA
In the next data set the target is T1, Aurora kinase A (Homo sapiens, UniProt O14965).
T1 sequence (O14965 whole entry): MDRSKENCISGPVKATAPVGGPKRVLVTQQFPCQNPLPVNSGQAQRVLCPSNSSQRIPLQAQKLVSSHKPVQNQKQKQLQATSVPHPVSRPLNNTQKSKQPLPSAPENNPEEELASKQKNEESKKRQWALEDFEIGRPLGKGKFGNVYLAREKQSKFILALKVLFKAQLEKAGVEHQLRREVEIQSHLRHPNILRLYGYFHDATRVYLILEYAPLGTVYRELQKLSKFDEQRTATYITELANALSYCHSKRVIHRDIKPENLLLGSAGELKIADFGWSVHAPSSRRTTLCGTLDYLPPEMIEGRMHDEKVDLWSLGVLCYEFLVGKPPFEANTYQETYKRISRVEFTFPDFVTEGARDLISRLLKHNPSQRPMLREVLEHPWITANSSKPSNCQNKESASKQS
Description: Inhibition of Aurora A after 60 mins.

For data set [3], the system named is HCT-116. Description: Antiproliferative activity against human HCT116 cells by BrdU incorporation assay. In kind it is functional, cell-based. Put shortly:
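HCT116 proliferation measured as BrdU incorporation; EC50 reported.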

The nature of data set [4]: Half life in mouse at 5 mg/kg, iv. In kind it is ADME, organism-based. The arrangement: dose 5 mg/kg, route intravenous. Particulars: in vivo.
Data set [5] in a line: Clearance in mouse at 5 mg/kg, iv. In kind it is ADME, organism-based. Further details: dose 5 mg/kg, route intravenous. The settings on record: in vivo.
The subject of data set [6] is HCT-116. Description: Cell cycle arrest in human HCT116 cells assessed as accumulation of cells at G2 phase. In kind it is functional, cell-based.

For `O=C(Nc1ccccc1)Nc1ncc(CCNc2ncnc3ccsc23)s1`, the EC50 with HCT-116 [1] stood at 16 nM. In data set [2], this molecule showed a solubility of 100 µM (≈ 39.7 µg/mL).

On to `c1ccc2[nH]c(Nc3ccc(CCNc4ncnc5ccsc45)cc3)nc2c1`, for which the results for the IC50 against Aurora kinase B and against Aurora kinase A were 10 nM and 28 nM, respectively. This molecule came in with an EC50 in the data set with HCT-116 [3] of 41 nM. Further, in data set [2], the solubility is greater than 1000 µM.

In data set [4], `CS(=O)(=O)O.O=C(Nc1cccc(Cl)c1)Nc1ncc(CCNc2ncnc3ccsc23)s1` [SNS-314 MESYLATE] showed a half-life of 1.4 h. The EC50 with HCT-116 [1] is less than 16 nM. In data set [2], the solubility is 50 µM. Besides, the clearance in data set [5] is 48 mL/min/kg.

At Aurora kinase B, `c1ccc2[nH]c(Nc3ccc(CNc4ncnc5ccsc45)cc3)nc2c1` displayed an IC50 greater than 10000 nM.

`c1cc(CCNc2ncnc3ccsc23)cc(Nc2nc3ccccc3[nH]2)c1` gave an IC50 on Aurora kinase B of 1400 nM.

In the case of `c1ccc2[nH]c(Nc3ncc(CCNc4ncnc5ccsc45)s3)nc2c1`, the IC50 on Aurora kinase B worked out at 420 nM; at Aurora kinase A, 1400 nM. The molecule further had a solubility in data set [2] of 400 µM (≈ 157 µg/mL).

On to `c1ccc2sc(Nc3ccc(CCNc4ncnc5ccsc45)cc3)nc2c1`, for which the midpoint of inhibition against Aurora kinase B, the IC50, lay at 2500 nM. Moreover, the concentration in solution in data set [2] (solubility) was 100 µM (≈ 40.4 µg/mL).

`c1ccc2oc(Nc3ccc(CCNc4ncnc5ccsc45)cc3)nc2c1`: on Aurora kinase B, half-maximal inhibition (IC50) was put at 120 nM. A half-maximal effect with HCT-116 [3] (EC50) was put at 400 nM. The molecule also registered a solubility in data set [2] of 200 µM (≈ 77.5 µg/mL).

For the molecule `c1ccc(-c2c[nH]c(Nc3ccc(CCNc4ncnc5ccsc45)cc3)n2)cc1`, on Aurora kinase B, the IC50 was greater than 10000 nM. In data set [2], this molecule yielded a solubility greater than 1000 µM.

`Fc1cc(CCNc2ncnc3ccsc23)ccc1Nc1nc2cc(C(F)(F)F)ccc2[nH]1`: the results for the IC50 against Aurora kinase B and at Aurora kinase A were 21 nM and 64 nM, respectively. Further, the EC50 in the data set with HCT-116 [1] was 63 nM; in the data set with HCT-116 [3], 80 nM. The solubility in data set [2] came out at 750 µM (≈ 354 µg/mL).

With `O=C(Nc1cccc(C(F)(F)F)c1)Nc1ncc(CCNc2ncnc3ccsc23)s1`, the EC50 in the data set on HCT-116 [1] was less than 16 nM. The same molecule came in with a solubility in data set [2] of 50 µM (≈ 23.2 µg/mL).

`FC(F)(F)c1cccc(Nc2nc3ccc(CCNc4ncnc5ccsc45)cc3[nH]2)c1` gave an IC50 against Aurora kinase B of 1400 nM.

Consider `FC(F)(F)c1ccc2[nH]c(Nc3ccc(CCNc4ncnc5ccsc45)cc3)nc2c1`, for which the IC50 against Aurora kinase B came out at 6 nM; against Aurora kinase A, 40 nM. The half-life in data set [4] is 0.61 h. Besides, the outcome in the data set with HCT-116 [6] was Active. The EC50 in the data set with HCT-116 [1] came to 16 nM; in the data set with HCT-116 [3] it was 5 nM. In data set [2], this molecule came in with a solubility of 750 µM (≈ 341 µg/mL). The same molecule had a clearance in data set [5] of 85 mL/min/kg.

At Aurora kinase B, `FC(F)(F)c1ccc2nc(Nc3ccc(CCNc4ncnc5ccsc45)nc3)[nH]c2c1` displayed an IC50 of 63 nM. The EC50 turned out to be 63 nM in the data set with HCT-116 [1] and 161 nM with HCT-116 [3]. Further, the solubility in data set [2] amounted to 400 µM (≈ 182 µg/mL).

The molecule `Cc1nc(Nc2ccc(CCNc3ncnc4ccsc34)cc2)[nH]c1C` returned an IC50 at Aurora kinase B of 5600 nM. This molecule had a solubility in data set [2] greater than 1000 µM.

`Cn1c(Nc2ccc(CCNc3ncnc4ccsc34)cc2)nc2ccccc21` showed an IC50 against Aurora kinase B of 280 nM. The solubility in data set [2] was greater than 1000 µM.

`c1cc(CNc2ncnc3ccsc23)cc(Nc2nc3ccccc3[nH]2)c1` had an IC50 against Aurora kinase B of 580 nM. In the data set with HCT-116 [3], this molecule registered an EC50 of 8500 nM.

`c1cc2nc(Nc3ccc(CCNc4ncnc5ccsc45)cc3)[nH]c2cn1` returned an IC50 at Aurora kinase B of 140 nM. This molecule gave a solubility in data set [2] greater than 1000 µM.

On to `FC(F)(F)c1cnc2nc(Nc3ccc(CCNc4ncnc5ccsc45)cc3)[nH]c2c1`, for which the results for the IC50 at Aurora kinase B and at Aurora kinase A were 5 nM and 17 nM, respectively. This molecule showed a half-life in data set [4] of 1.5 h. For the same molecule, the EC50 was less than 16 nM with HCT-116 [1] and less than 1 nM in the data set on HCT-116 [3]. For the same molecule, in data set [2], the concentration in solution (solubility) was 100 µM (≈ 45.5 µg/mL).

Turning to `FC(F)(F)c1ccc2nc(Nc3ncc(CCNc4ncnc5ccsc45)s3)[nH]c2c1`, the IC50 against Aurora kinase B is 620 nM; against Aurora kinase A it was 490 nM. Also, the EC50 in the data set on HCT-116 [3] stood at 1900 nM. Further, in data set [2], the concentration in solution (solubility) came to 100 µM (≈ 46.1 µg/mL).

Regarding `Clc1cnc2nc(Nc3ccc(CCNc4ncnc5ccsc45)cc3)[nH]c2c1`, the IC50 was 10 nM against Aurora kinase B and 20 nM against Aurora kinase A. The values for the EC50 with HCT-116 [1] and with HCT-116 [3] were 16 nM and 17 nM, respectively. The molecule also had a solubility in data set [2] of 100 µM (≈ 42.2 µg/mL).

At Aurora kinase B, `FC(F)(F)c1ccc2[nH]c(Nc3ccc(CCNc4ncnc5ccsc45)cn3)nc2c1` displayed an IC50 of 600 nM. This molecule had a solubility in data set [2] greater than 1000 µM.

In turn, `c1cnc2nc(Nc3ccc(CCNc4ncnc5ccsc45)cc3)[nH]c2c1` came in with an IC50 at Aurora kinase B of 83 nM. Besides, in the data set on HCT-116 [3], the EC50 was 270 nM. The solubility in data set [2] was greater than 1000 µM.

As for `Clc1ccc2[nH]c(Nc3ccc(CCNc4ncnc5ccsc45)cc3)nc2c1`, the IC50 was determined as 8 nM on Aurora kinase B and 28 nM against Aurora kinase A. The molecule also gave a half-life in data set [4] of 0.45 h. For the same molecule, in the data set on HCT-116 [6], the outcome was Active. The EC50 in the data set on HCT-116 [1] amounted to 16 nM; in the data set on HCT-116 [3], 9 nM. In addition, the solubility in data set [2] is greater than 1000 µM. In data set [5], this molecule yielded a clearance of 39 mL/min/kg.
